Drawing on ChEMBL document CHEMBL1131298 (J Med Chem, 1998), this text covers k cat, T1/2 and IC50 for 13 molecules.

The nature of data set [1]: Kinetic parameter(rate of catalysis) was evaluated. It counts as ADME.
Data set [2] can be described thus: Kinetic parameter (half-life prodrug/drug) was evaluated. It counts as ADME. In outline: (§1)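 10 mM stocks diluted 100-fold to 100 µM in CPG2 assay buffer (100 mM Tris-HCl pH 7.3, 260 µM ZnCl2) at 37 °C. Remaining starting material followed by isocratic C18 HPLC in 10 mM ammonium acetate pH 5.0/methanol, UV at compound-specific wavelength, via repeat injections every 7.5 min or fresh-vial injections every 1 min.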

Data set [3] is described as follows: Cytotoxicity was evaluated against LS174T-stCPG2(Q)3-expressing cell clone. The class given is functional. The note with it: Homo sapiens. In outline:
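LS174T colon cells stably transfected with surface-tethered mutant CPG2 (stCPG2(Q)3) plasmid; 2 × 10^6 cells seeded, confluent at 48 h. Compound added from DMSO stock in full medium, a similar dose re-added after 1 h, then 20 h more. Cells reseeded in quadruplicate at ~2 × 10^3/well, grown to control confluence; sulforhodamine-B at 590 nm, IC50 by interpolation.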

Data set [4] in a line: Kinetic parameter (half-life) was evaluated; NA ='Not applicable'. It counts as ADME. In outline: as §1

Where only a bound is given, the exact number is not on record here.

What is called IC50 is the concentration that gives 50% inhibition.

Consider `O=C(O)CC[C@H](NC(=O)Oc1ccc(COC(=O)Nc2ccc(N(CCCl)CCCl)cc2)cc1)C(=O)O`, for which the k cat in data set [1] is below 10 s⁻¹. Moreover, the T1/2 in data set [2] is listed as 8.1 min. The IC50 in data set [3] amounted to 0.62 µM.
Consider `Oc1ccc(N(CCF)CCF)cc1`, for which the T1/2 entry in data set [4] is recorded as “Not Active”. Besides, in data set [3], the IC50 is 323 µM.
The molecule `O=C(O)CC[C@H](NC(=O)Oc1ccc(COC(=O)Nc2ccc(N(CCF)CCF)cc2)cc1)C(=O)O` registered a k cat in data set [1] of 50 s⁻¹. The T1/2 result in data set [4] is on record as “Not Active”. The molecule further gave an IC50 in data set [3] of 257 µM.
The like results for `O=C(O)CC[C@H](NC(=O)Oc1ccc(COC(=O)Oc2ccc(N(CCF)CCF)cc2)cc1)C(=O)O` were, in that order, below 10 s⁻¹, “Not Active” and 128 µM.
On to `O=C(O)CC[C@H](NC(=O)Nc1ccc(COC(=O)Oc2ccc(N(CCF)CCF)cc2)cc1)C(=O)O`, for which the T1/2 in data set [2] is reported as below 10 min. Moreover, the IC50 in data set [3] worked out at 264 µM.
As for `O=C(O)CC[C@H](NC(=O)Oc1ccc(COC(=O)Oc2ccc(N(CCCl)CCCl)cc2)cc1)C(=O)O`, in data set [1], the k cat was below 10 s⁻¹. In addition, in data set [2], the T1/2 is 13.7 min. In addition, the half-maximal inhibitory concentration (IC50) in data set [3] came to 0.42 µM.
Regarding `O=C(O)CC[C@H](NC(=O)Nc1ccc(CO)cc1)C(=O)O`, the k cat in data set [1] is 65.4 s⁻¹.
Regarding `O=C(O)CC[C@H](NC(=O)Nc1ccc(COC(=O)Nc2ccc(N(CCF)CCF)cc2)cc1)C(=O)O`, in data set [1], the k cat amounted to 50 s⁻¹. Further, the T1/2 in data set [2] is recorded as 0.4 min. In addition, the IC50 in data set [3] stood at 184 µM.
`O=C(O)CC[C@H](NC(=O)Nc1ccc(COC(=O)Nc2ccc(N(CCCl)CCCl)cc2)cc1)C(=O)O`: in data set [1], the k cat was 50 s⁻¹. Moreover, the T1/2 in data set [2] worked out at 7.6 min. In addition, half-maximal inhibition in data set [3] (IC50) was put at 0.46 µM.
In the case of `O=C(O)CC[C@H](NC(=O)Nc1ccc(COC(=O)Oc2ccc(N(CCCl)CCCl)cc2)cc1)C(=O)O`, the k cat in data set [1] is below 10 s⁻¹. Also, the T1/2 in data set [2] turned out to be 0.3 min. Moreover, the IC50 in data set [3] is 0.48 µM.
In turn, `Nc1ccc(N(CCF)CCF)cc1` came in with a half-inhibitory concentration (IC50) in data set [3] of 121 µM.
In data set [1], `O=C(O)CC[C@H](NC(=O)Oc1ccc(CO)cc1)C(=O)O` came in with a k cat of 140 s⁻¹. Moreover, the T1/2 entry in data set [4] is listed as “Not Active”.
In data set [3], `CS(=O)(=O)OCCN(CCCl)c1ccc(C(=O)O)cc1` showed an IC50 of 27.8 µM. That is a double-digit micromolar value.
